Activity calls are given as the source filed them. The rule behind the calls is not given here.
Columns and labels:
Pyruvate kinase PKM [1] = target: T1, Pyruvate kinase PKM (Homo sapiens, UniProt P14618); experiment: Activation of human PKM2 assessed as ATP product formation after 1 hr by luminescent pyruvate kinase-luciferase coupled assay
Summary of the method: (§1)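 Luminescent pyruvate kinase–luciferase coupled assay. AC50 is the mean of three separate experiments. Maximum response is % activation at 57 μM compound, normalized as described in the supporting information.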

Pyruvate kinase PKM [2] = target: T1, Pyruvate kinase PKM; experiment: Activation of human PKM2 assessed as ATP product formation at 57 µM after 1 hr by luminescent pyruvate kinase-luciferase coupled assay
Target sequence in this assay (P14618 2-531 limits assumed): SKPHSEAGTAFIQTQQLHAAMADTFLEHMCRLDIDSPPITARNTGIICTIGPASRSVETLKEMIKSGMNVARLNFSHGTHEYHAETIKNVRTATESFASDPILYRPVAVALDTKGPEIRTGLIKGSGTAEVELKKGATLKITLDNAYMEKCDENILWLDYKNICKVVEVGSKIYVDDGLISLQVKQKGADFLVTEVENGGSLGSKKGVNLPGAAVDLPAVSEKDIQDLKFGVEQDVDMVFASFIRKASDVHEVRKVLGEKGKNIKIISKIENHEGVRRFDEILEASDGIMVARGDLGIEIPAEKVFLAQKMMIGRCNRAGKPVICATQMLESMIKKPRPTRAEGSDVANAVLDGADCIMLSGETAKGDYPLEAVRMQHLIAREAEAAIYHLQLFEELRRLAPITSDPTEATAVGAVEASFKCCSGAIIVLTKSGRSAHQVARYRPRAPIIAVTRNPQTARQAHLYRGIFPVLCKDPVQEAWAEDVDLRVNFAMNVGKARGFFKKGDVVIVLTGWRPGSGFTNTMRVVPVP

Pyruvate kinase PKM [3] = target: T1, Pyruvate kinase PKM; experiment: Activation of human PKM2 assessed as ATP product formation at 57 uM after 1 hr by luminescent pyruvate-kinase luciferase coupled assay; summary of the method: as §1
Target sequence in this assay (P14618 2-531 limits assumed): as above

Liver = experiment: Half life in mouse liver microsomes at 2 uM after 2 mins by LC/MS/MS analysis; type: ADME, Microsome
[4] = Apparent permeability from basolateral to apical side of human Caco2 cells at pH 7.4 after 2 hrs by LC/MS/MS analysis; type: ADME, cell-based; settings: Caco-2, pH 7.4
[5] = target: Pyruvate kinase PKLR (Homo sapiens) (UniProt P30613); experiment: Activation of PKLR assessed as ATP product formation at 57.5 uM after 1 hr by luminescent pyruvate kinase-luciferase coupled assay
Liver microsomes = experiment: Half life in human liver microsomes at 2 uM after 2 mins by LC/MS/MS analysis; type: ADME, Microsome
Caco-2 = experiment: Efflux ratio of permeability from basolateral to apical side over apical to basolateral side in human Caco2 cells at pH 7.4 after 2 hrs by LC/MS/MS analysis; settings: caco-2, pH 7.4, 2 h
[6] = Apparent permeability from apical to basolateral side of human Caco2 cells at pH 7.4 after 2 hrs by LC/MS/MS analysis; type: ADME, cell-based; settings: Caco-2, pH 7.4
Pyruvate kinase PKM [7] = target: T1, Pyruvate kinase PKM; experiment: Activation of human PKM2 assessed as effect on Km of ADP at 10 uM by after 6 mins by fluorescent pyruvate kinase-lactate dehydrogenase coupled assay
Summary of the method: (§2)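 PK–LDH coupled kinetic assay run at about 22 °C with 10 nM PKM2, 200 mM KCl and 15 mM MgCl2. Either ADP or PEP was held at 4.0 mM while the other substrate was varied. Initial velocity (pmol/min) was measured with and without compound at 10 μM.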
Target sequence in this assay (P14618 2-531 limits assumed): as above

Pyruvate kinase PKM [8] = target: T1, Pyruvate kinase PKM; experiment: Activation of human PKM2 assessed as reduction in Km for PEP at 10 uM by after 6 mins by fluorescent pyruvate kinase-lactate dehydrogenase coupled assay; summary of the method: as §2
Target sequence in this assay (P14618 2-531 limits assumed): as above

Sequence of Pyruvate kinase PKLR (Homo sapiens) (P30613 whole entry, looked up): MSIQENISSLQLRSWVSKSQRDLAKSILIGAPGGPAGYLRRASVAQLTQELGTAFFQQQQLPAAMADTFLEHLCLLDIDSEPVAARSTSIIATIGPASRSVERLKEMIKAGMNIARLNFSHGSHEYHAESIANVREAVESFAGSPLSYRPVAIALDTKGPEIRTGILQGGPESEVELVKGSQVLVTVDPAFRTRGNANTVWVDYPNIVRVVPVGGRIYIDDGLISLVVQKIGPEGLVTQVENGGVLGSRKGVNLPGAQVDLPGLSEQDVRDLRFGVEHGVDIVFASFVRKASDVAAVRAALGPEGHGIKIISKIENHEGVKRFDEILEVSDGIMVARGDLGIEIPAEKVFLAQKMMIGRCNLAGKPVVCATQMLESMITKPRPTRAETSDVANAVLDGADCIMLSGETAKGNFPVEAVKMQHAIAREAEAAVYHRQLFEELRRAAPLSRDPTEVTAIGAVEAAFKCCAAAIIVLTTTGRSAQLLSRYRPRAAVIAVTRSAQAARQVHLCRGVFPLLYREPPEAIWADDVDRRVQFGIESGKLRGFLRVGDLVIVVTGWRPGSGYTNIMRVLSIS

In the case of Cc1ccc(NS(=O)(=O)c2cc(Br)cc3c2NC(=O)CC3)cc1Cl, the Activity (Pyruvate kinase PKM [1]) is reported as “inactive”.
For Cc1ccc(NS(=O)(=O)c2cc3c(cc2N[C@@H](C)CO)CCC(=O)N3)cc1Cl, the Emax (Pyruvate kinase PKM [2]) was 54%.
With Cc1cccc(NS(=O)(=O)c2ccc3c(c2)CCC(=O)N3)c1 the EC50 (Pyruvate kinase PKM [1]) was 250 nM and the Emax (Pyruvate kinase PKM [3]) was 101%.
With O=C1CCc2cc(S(=O)(=O)Nc3ccc4ncccc4c3)ccc2N1 the Emax (Pyruvate kinase PKM [3]) was “inactive”.
In the case of Cc1cc(NS(=O)(=O)c2cc3c(cc2F)NC(=O)CC3)ccc1F, the Emax (Pyruvate kinase PKM [2]) is reported as 92%.
For Cc1ccc(NS(=O)(=O)c2ccc3c(ccn3C)c2)cc1C, the EC50 (Pyruvate kinase PKM [1]) was 19900 nM and the Emax (Pyruvate kinase PKM [2]) was 47%.
With Cc1ccc(NS(=O)(=O)c2cc(Br)cc3c2NC(=O)CC3)cc1C the Activity (Pyruvate kinase PKM [1]) was “inactive”.
For COc1ccc(S(=O)(=O)Nc2ccc(C)c(C)c2)cc1, the Emax (Pyruvate kinase PKM [2]) was 53%.
In the case of O=C1CCc2cc(S(=O)(=O)Nc3ccc4c(c3)CCC4)ccc2N1, the Emax (Pyruvate kinase PKM [3]) is reported as 73%.
For Cc1ccccc1NS(=O)(=O)c1ccc2c(c1)CCC(=O)N2, the Emax (Pyruvate kinase PKM [3]) was 94%.
With C[C@@H](CO)Nc1cc2c(cc1S(=O)(=O)Nc1ccc(F)c(Cl)c1)CCC(=O)N2 the t1/2 (Liver) was 36.3 min, the Papp B→A at 2 h [4] was 17.5 ×10⁻⁶ cm/s and the Activity [5] was under 25%. The t1/2 (Liver microsomes) was 78.8 min, the Ratio (Caco-2) was 10.91 and the Papp A→B at 2 h [6] was 1.61 ×10⁻⁶ cm/s. It also gave an Emax (Pyruvate kinase PKM [2]) of 92%.
With Cc1ccc(NS(=O)(=O)c2cc3c(cc2Br)CCC(=O)N3)cc1C the EC50 (Pyruvate kinase PKM [1]) was 6600 nM and the Emax (Pyruvate kinase PKM [2]) was 52%.
Cc1ccc(NS(=O)(=O)c2ccc3c(c2)CCC(=O)N3)cc1F gave an Emax (Pyruvate kinase PKM [3]) of 138%.
With O=C1CCc2cc(S(=O)(=O)Nc3ccc(F)cc3)ccc2N1 the Emax (Pyruvate kinase PKM [3]) was 84%.
For Cc1ccc(NS(=O)(=O)c2cc3c(cc2N2CCC(N(C)C)C2)NC(=O)CC3)cc1C (racemic), the Emax (Pyruvate kinase PKM [2]) was “inactive”.
For Cc1ccc(NS(=O)(=O)c2cc3c(cc2/C=C/c2ccccc2)NC(=O)CO3)cc1C, the Emax (Pyruvate kinase PKM [2]) was “inactive”.
Compound Cc1ccc(NS(=O)(=O)c2ccc3c(c2)oc(=O)n3C)cc1C has an Emax (Pyruvate kinase PKM [2]) of 95%.
For CC(=O)N1CCCc2cc(S(=O)(=O)Nc3ccc(C)c(C)c3)ccc21, the Emax (Pyruvate kinase PKM [2]) was 76%.
Compound Cc1ccc(NS(=O)(=O)c2ccc(N3CCCC3=O)cc2)cc1C has an Emax (Pyruvate kinase PKM [2]) of 60%.
In the case of Cc1ccc(NS(=O)(=O)c2ccc3[nH]c(=O)[nH]c3c2)cc1C, the Emax (Pyruvate kinase PKM [2]) is reported as “inactive”.
For Cc1ccc(NS(=O)(=O)c2ccc3c(c2)CCC(=O)N3)cc1Cl, the EC50 (Pyruvate kinase PKM [1]) was 100 nM and the Emax (Pyruvate kinase PKM [3]) was 104%.
With O=C1CCc2cc(S(=O)(=O)Nc3ccncc3)ccc2N1 the Emax (Pyruvate kinase PKM [3]) was “inactive”.
Cc1ccc(NS(=O)(=O)c2ccc3c(c2)CC(=O)N3C)cc1C showed an Emax (Pyruvate kinase PKM [2]) of 119%.
For Cc1cc(NS(=O)(=O)c2cc3c(cc2N[C@@H](C)CO)NC(=O)CC3)ccc1F, the Emax (Pyruvate kinase PKM [2]) was 95%.
Compound Cc1ccc(NS(=O)(=O)c2cc3c(cc2N2CCCCC2)NC(=O)CC3)cc1C has an Emax (Pyruvate kinase PKM [2]) of 47%.
In the case of Cc1ccc(NS(=O)(=O)c2cc3c(cc2Br)CCC(=O)N3)cc1Cl, the EC50 (Pyruvate kinase PKM [1]) is reported as 7430 nM and the Emax (Pyruvate kinase PKM [2]) is reported as 51%.
For Cc1ccc(NS(=O)(=O)c2cccc(C(=O)O)c2)cc1C, the Emax (Pyruvate kinase PKM [2]) was “inactive”.
In the case of O=C1CCc2cc(S(=O)(=O)Nc3ccc4ccccc4c3)ccc2N1, the Emax (Pyruvate kinase PKM [3]) is reported as 121%.
With Cc1ccc(NS(=O)(=O)c2cc3c(cc2N(C)C)CCC(=O)N3)cc1C the Emax (Pyruvate kinase PKM [2]) was 106%.
With Cc1ccc(NS(=O)(=O)c2ccc3c(c2)CCC(C)(C)O3)cc1C the Emax (Pyruvate kinase PKM [2]) was 62%.
Compound Cc1ccc(NS(=O)(=O)c2cc3c(cc2F)NC(=O)CC3)cc1C has a t1/2 (Liver) of 34.3 min, a t1/2 (Liver microsomes) of 16.5 min and an Emax (Pyruvate kinase PKM [2]) of 101%.
In the case of Cc1ccc(NS(=O)(=O)c2ccc3c(c2)CCCC(=O)N3)cc1C, the Emax (Pyruvate kinase PKM [2]) is reported as 88%.
Work on Cc1cc(NS(=O)(=O)c2cc3c(cc2F)NC(=O)CC3)ccc1Cl yielded an Emax (Pyruvate kinase PKM [2]) of 93%.
With Cc1ccc(NS(=O)(=O)c2cc3c(cc2NC(C)C)NC(=O)CC3)cc1C the Emax (Pyruvate kinase PKM [2]) was 123%.
In the case of O=C1CCc2cc(S(=O)(=O)Nc3ccccc3F)ccc2N1, the Emax (Pyruvate kinase PKM [3]) is reported as 95%.
Compound Cc1ccc(NS(=O)(=O)c2cc3c(cc2N2CCCC2)NC(=O)CC3)cc1C has an Emax (Pyruvate kinase PKM [2]) of 123%.
Compound Cc1ccc(NS(=O)(=O)c2cc3c(cc2N[C@@H](C)CO)NC(=O)CC3)cc1C has an EC50 (Pyruvate kinase PKM [1]) of 170 nM and an Emax (Pyruvate kinase PKM [2]) of 116%.
Cc1ccc(NS(=O)(=O)c2cc3c(cc2Cl)CCC(=O)N3)cc1C showed an Emax (Pyruvate kinase PKM [2]) of 92%.
With O=C1CCc2cc(S(=O)(=O)Nc3ccc(F)c(Cl)c3)c(F)cc2N1 the t1/2 (Liver) was 117.5 min, the Papp B→A at 2 h [4] was 7.91 ×10⁻⁶ cm/s and the Activity [5] was under 25%. For the same compound, the EC50 (Pyruvate kinase PKM [1]) was 90 nM, the t1/2 (Liver microsomes) was 277.2 min and the Ratio (Caco-2) was 0.84. For the same compound, the Papp A→B at 2 h [6] was 9.38 ×10⁻⁶ cm/s, the Emax (Pyruvate kinase PKM [2]) was 88% and the Activity (Pyruvate kinase PKM [7]) was “inactive”. The Activity (Pyruvate kinase PKM [8]) was “Active”.

Reference: ChEMBL document CHEMBL1938233, “2-Oxo-N-aryl-1,2,3,4-tetrahydroquinoline-6-sulfonamides as activators of the tumor cell specific M2 isoform of pyruvate kinase” (Bioorg Med Chem Lett, 2011)
